SENP8 block-1: inhibitors of human SENP8 protease | Q96LD8 | recombinant SENP8, Nedd8 substrate fluorescence | inhibition, % at 20 µM | actives 0.64% (n = 360,000) | AID 602440; in the data active means inhibition mostly above about 40%, no sharp cut-off; inactive means mostly below about 27%
SENP7 block: inhibitors of human SENP7 protease; Q9BQF6; recombinant SENP7, Z-RLRGG-aminoluciferin luminescence, 40 min; inhibition, % at 5 µM; actives 1.5% (n = 330,000); AID 434973;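 active means inhibition above about 50% at the single test dose, limit read from the data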
SENP1 inh: blocks the human SENP1 SUMO protease catalytic domain | inhibition, % at 10 µM | actives 0.21% (n = 360,000) | recombinant SENP1 catalytic domain, CyPet-SUMO1-YPet FRET cleavage | Q9P0U3 | AID 624204;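 active means inhibition at least 30% at 10 µM, raw YFP signal under a set limit, fluorescence ratio 0.5 to 1.5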
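Controls: no-enzyme wells low, DMSO-plus-enzyme wells high control. Test system: human recombinant His6-tagged SENP1 catalytic domain enzyme. Reagent: SFCypet-SUMO1-SFYpet FRET protein substrate, 25 nM final. Doses: one dose per compound, 10 µM, 0.5% DMSO. Detection: FRET, CFP and YFP emission. Timing: 50 min reaction at room temperature.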
SENP6 inh: inhibitors of human SENP6 protease; Q9GZR1; Recombinant SENP6 catalytic domain, aminoluciferin luminescence; inhibition, % at 10 µM; actives 1.8% (n = 330,000);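 active means inhibition above about 50% at the single tested dose, limit read from the data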
Target sequence (Q9GZR1 628-1112 limits assumed): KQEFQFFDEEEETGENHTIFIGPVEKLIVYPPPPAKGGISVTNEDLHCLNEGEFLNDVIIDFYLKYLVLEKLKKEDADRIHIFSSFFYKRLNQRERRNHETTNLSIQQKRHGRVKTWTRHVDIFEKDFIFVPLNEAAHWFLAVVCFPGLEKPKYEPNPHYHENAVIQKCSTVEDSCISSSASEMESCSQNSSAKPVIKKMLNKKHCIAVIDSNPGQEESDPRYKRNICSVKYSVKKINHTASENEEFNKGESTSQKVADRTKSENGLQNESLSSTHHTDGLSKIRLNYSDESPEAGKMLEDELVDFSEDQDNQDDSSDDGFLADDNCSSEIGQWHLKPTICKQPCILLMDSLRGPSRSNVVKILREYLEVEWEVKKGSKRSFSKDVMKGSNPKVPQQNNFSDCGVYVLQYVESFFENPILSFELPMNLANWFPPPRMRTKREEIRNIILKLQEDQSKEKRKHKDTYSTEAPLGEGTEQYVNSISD
SENP8 block-2: blocks the human protease SENP8. actives 1.2% (n = 330,000). purified SENP8, Z-RLRGG-aminoluciferin cleavage, luminescence. AID 2540. inhibition, % at 10 µM. Q96LD8; in the data active means inhibition above about 50%
SENP8 confirm: confirmation of human SENP8 protease inhibitors | shares compounds with SENP7 block | inhibition, % at 12.5 µM | Recombinant SENP8, Z-RLRGG-aminoluciferin luminescence, 60 min | actives 40% (n = 6,200);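 active means mean inhibition across replicates above about 50%, limit read from the data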
SENP6 conf: confirmation of human SENP6 protease inhibitors | shares compounds with SENP7 block | recombinant SENP6, Z-RLRGG-aminoluciferin luminescence | inhibition, % at 12.5 µM | actives 58% (n = 6,200) | AID 488915
SENP7 conf: confirmation of human SENP7 protease inhibitors | inhibition, % at 12.5 µM | actives 69% (n = 6,200) | shares compounds with SENP7 block | recombinant SENP7, Z-RLRGG-aminoluciferin luminescence, 40 min
Casp3 SENP sel: caspase-3 inhibition (SENP selectivity assay) | purified caspase-3, Z-DEVD-aminoluciferin luminescence, 60 min | inhibition, % at 12.5 µM | actives 60% (n = 6,200) | shares compounds with SENP7 block | AID 488918;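 active means mean inhibition above about 50%, limit read from the data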
Luc interf: interferes with luciferase luminescence in SENP counter-screen; shares compounds with SENP7 block; AID 488919; Pre-incubated SENP8/Z-RLRGG-aminoluciferin, luciferase luminescence interference; inhibition, % at 12.5 µM; actives 39% (n = 6,200);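 active means mean inhibition above about 50% when retested at one dose, limit read from the data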
Of the large screens only hits and unclear results are named; the others gave an inactive call (follow-up assays come after a bar, where shown). Most compounds without a hit are left out; they make up all but 2.5% or so of the library.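 How the source made its calls, unless noted: active means mean inhibition above about 50% in the one-dose retest (limit read from the data); inactive means the rest.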

c1ccc(-c2nc(-c3ccccn3)no2)cc1	SENP7 block 101, SENP6 inh 96, SENP8 block-2 95 | SENP8 confirm 98 | SENP6 conf 99 | SENP7 conf 103 | Casp3 SENP sel 99 | Luc interf 97
Cc1nn(Cc2ccccc2Cl)c(C)c1C(=O)NCCN1C(=O)S/C(=C\c2ccccc2)C1=O	SENP7 block 66 | SENP8 confirm inactive | SENP6 conf inactive | SENP7 conf inactive | Casp3 SENP sel inactive | Luc interf inactive
Nc1c2c(nc3sc4c(c13)CCCC4)-c1ccccc1CC2	SENP7 block 90.4, SENP6 inh 92.0, SENP8 block-2 92.4 | SENP8 confirm inactive | SENP6 conf 93.3 | SENP7 conf 95.5 | Casp3 SENP sel 81.5 | Luc interf inactive
Cc1ccnc(NC(=O)c2ccc([N+](=O)[O-])s2)c1	none
CCOc1ccc(NC(=O)n2ncc3c(C)cccc32)cc1	SENP7 block 91, SENP6 inh 64, SENP8 block-2 81 | SENP8 confirm inactive | SENP6 conf inactive | SENP7 conf inactive | Casp3 SENP sel inactive | Luc interf inactive
CC(C)NC(=O)C1(C)CCN1C(=O)C(c1ccccc1)c1ccccc1 (centres undefined)	none (no result: SENP7 block, SENP6 inh, SENP8 block-2)
O=[N+]([O-])c1cccc(-c2noc(-c3ccco3)n2)c1	SENP7 block 54, SENP6 inh 68 | SENP8 confirm inactive | SENP6 conf inactive | SENP7 conf inactive | Casp3 SENP sel inactive | Luc interf inactive
COc1cc(Br)c(/C=C/c2ccc3cccc(O)c3n2)cc1OC	none
Brc1ccc(OCc2nc3ccccc3[nH]2)cc1	SENP7 block 66, SENP6 inh 62, SENP8 block-2 56 | SENP8 confirm inactive | SENP6 conf inactive | SENP7 conf 85 | Casp3 SENP sel 58 | Luc interf inactive
Clc1cccc(Cl)c1/C=C/c1nc2ccccc2[nH]1	SENP7 block 93, SENP6 inh 82, SENP8 block-2 89 | SENP8 confirm 94 | SENP6 conf 96 | SENP7 conf 101 | Casp3 SENP sel 87 | Luc interf 76
COc1ccc(C(=O)O/N=C(\N)c2ccccc2)c(OC)c1	SENP7 block 81, SENP6 inh 92, SENP8 block-2 82 | SENP8 confirm 76 | SENP6 conf 69 | SENP7 conf 89 | Casp3 SENP sel 85 | Luc interf 72
COc1ccc(-c2cc3cccc(OC)c3oc2=O)cc1	SENP7 block 87, SENP6 inh 81, SENP8 block-2 80 | SENP8 confirm 89 | SENP6 conf 90 | SENP7 conf 99 | Casp3 SENP sel 88 | Luc interf 76
Cc1ccc(C(=O)Nc2sc3c(c2C(=O)O)CCCCC3)o1	SENP7 block 91, SENP8 block-2 97 | SENP8 confirm 98 | SENP6 conf 100 | SENP7 conf 103 | Casp3 SENP sel 98 | Luc interf 97
CCOC(=O)N1CCN(C(=O)Nc2ccc3oc(C)nc3c2)CC1	none
O=C(Nc1ccccc1)Nc1ccc(C(=O)N2CCCC2)cc1	SENP7 block 97.1, SENP6 inh 96.8, SENP8 block-2 93.6 | SENP8 confirm 96.5 | SENP6 conf 96.9 | SENP7 conf 101.7 | Casp3 SENP sel 97.8 | Luc interf 74.0
O=c1oc(Nc2ccccc2Cl)nc2ccccc12	none (no result: SENP7 block, SENP6 inh, SENP8 block-2)
O=C(Nc1cc(Cl)c(Cl)cc1Cl)c1cccnc1	none
CC(/C=N/NC(=O)c1ccccc1F)=C\c1ccccc1	SENP6 inh 58 | SENP8 confirm inactive | SENP6 conf inactive | SENP7 conf 70 | Casp3 SENP sel 52 | Luc interf 54
Cc1cc(C)c(NC(=O)C2CC(=O)N(C3CCCC3)C2)c(C)c1 (centres undefined)	none
